By IC50 is commonly meant the concentration that inhibits the measured activity by half. High values mean weaker potency, low ones greater potency. As a reminder, the Ki is the dissociation constant of the complex between target and ligand, obtained from inhibition or displacement.

These results are taken from ChEMBL document CHEMBL1687941 (J Med Chem, 2011).

Experiment [1] has as its system Plasmodium falciparum. In words: Antimalarial activity against Plasmodium falciparum 3D7 infected-erythrocytes after 72 hrs by SYBR green fluorescence method. As to conditions: 3D7, 72 h; call rule not given here. The experiment is classed as functional, organism-based. An outline of the steps: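 P. falciparum 3D7 grown in erythrocytes at 4% hematocrit in RPMI 1640 with 20 mM HEPES, 32 mM NaHCO3, 10% Albumax II. Serial dilutions added to phenol red-free culture at 0.5% starting parasitemia, in triplicate, for 72 h at 37 °C. Lysis buffer with saponin, Triton X and SYBR Green I then added for 1 h at room temperature. Fluorescence read as parasite growth, and IC50 derived.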

The target in experiment [2] is T1, Aminopeptidase N (Plasmodium falciparum FcB1/Columbia, UniProt O96935).
T1 sequence (O96935 whole entry): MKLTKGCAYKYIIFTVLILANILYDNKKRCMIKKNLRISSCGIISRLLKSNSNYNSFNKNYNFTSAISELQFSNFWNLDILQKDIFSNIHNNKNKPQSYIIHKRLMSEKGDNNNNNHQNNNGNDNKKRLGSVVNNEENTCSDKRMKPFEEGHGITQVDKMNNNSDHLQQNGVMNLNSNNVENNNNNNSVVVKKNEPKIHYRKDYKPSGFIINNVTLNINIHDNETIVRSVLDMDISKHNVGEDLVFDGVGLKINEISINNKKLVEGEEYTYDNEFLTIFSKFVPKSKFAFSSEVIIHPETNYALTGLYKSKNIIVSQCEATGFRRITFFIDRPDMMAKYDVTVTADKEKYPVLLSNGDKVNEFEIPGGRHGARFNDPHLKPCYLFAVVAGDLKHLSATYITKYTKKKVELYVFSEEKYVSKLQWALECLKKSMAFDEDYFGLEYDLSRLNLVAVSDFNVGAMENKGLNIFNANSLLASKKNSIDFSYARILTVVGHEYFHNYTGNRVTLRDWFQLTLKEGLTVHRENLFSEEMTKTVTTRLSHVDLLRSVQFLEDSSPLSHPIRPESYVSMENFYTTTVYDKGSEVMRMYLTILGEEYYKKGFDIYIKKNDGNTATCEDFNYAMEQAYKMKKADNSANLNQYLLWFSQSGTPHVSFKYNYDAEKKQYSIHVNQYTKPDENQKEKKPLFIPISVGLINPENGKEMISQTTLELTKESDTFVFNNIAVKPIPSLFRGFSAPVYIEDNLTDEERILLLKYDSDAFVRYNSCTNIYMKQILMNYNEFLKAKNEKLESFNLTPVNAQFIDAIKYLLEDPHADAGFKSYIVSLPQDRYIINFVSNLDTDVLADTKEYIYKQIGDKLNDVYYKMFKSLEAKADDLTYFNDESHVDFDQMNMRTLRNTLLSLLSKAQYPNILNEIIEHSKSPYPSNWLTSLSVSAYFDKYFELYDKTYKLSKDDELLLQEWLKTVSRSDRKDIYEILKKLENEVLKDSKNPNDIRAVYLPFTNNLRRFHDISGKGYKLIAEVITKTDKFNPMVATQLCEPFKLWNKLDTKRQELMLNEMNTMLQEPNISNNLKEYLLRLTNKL
In words: Inhibition of Plasmodium falciparum recombinant M1-aminopeptidase expressed in Escherichia coli after 40 mins uisng fluorogenic substrate L-Leucyl-7-amido-40-methylcoumarin by fluorescence spectrophotometry. An outline of the steps:
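Recombinant PfA-M1 expressed in E. coli, 0.9 nM, in 50 mM HEPES pH 7.5, 100 mM NaCl, 0.1% Triton X-100. Ki by Dixon plots (1/rate vs [I]) and secondary plots vs 1/[S]. Competitive mode checked with a/v vs i plots.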

In experiment [1], `CC(C)C[C@H](NC(=O)[C@@H](O)[C@H](N)Cc1ccc(OCc2ccccc2)cc1)C(=O)O` registered an IC50 of 29 µM.

Regarding `COc1ccc(C[C@@H](N)[C@H](O)C(=O)N[C@@H](CC(C)C)C(=O)O)cc1`, half-maximal inhibition in experiment [1] (IC50) was put at 6.4 µM. Against the preceding compound, the IC50 is about 4.5-fold lower.

With `CCCC[C@H](NC(=O)[C@@H](O)[C@H](N)Cc1ccccc1)C(=O)O`, the Ki in experiment [2] (read-out: Ki) is 0.9 µM.

Regarding `N[C@H](Cc1ccccc1)[C@H](O)C(=O)N[C@@H](CCCCNC(=O)OCc1ccccc1)C(=O)O`, the Ki in experiment [2] (read-out: Ki) amounted to 1.45 µM.

In the case of `CC(C)C[C@H](NC(=O)[C@@H](O)[C@H](N)Cc1ccc2ccccc2c1)C(=O)O`, the Ki in experiment [2] (read-out: Ki) was found to be 3 µM. Further, the IC50 in experiment [1] was over 50 µM.

As for `CCCC[C@@H](N)[C@H](O)C(=O)N[C@@H](CC(C)C)C(=O)O`, the Ki in experiment [2] (read-out: Ki) worked out at 5.3 µM. This compound also returned an IC50 in experiment [1] of over 50 µM.

Take `CC(C)C[C@H](NC(=O)[C@@H](O)[C@H](N)CC(C)C)C(=O)O`: the Ki entry in experiment [2] is reported as “Not Active”. The compound further yielded an IC50 in experiment [1] of over 50 µM.

For `CC(C)C[C@H](NC(=O)[C@@H](O)[C@H](N)Cc1ccc(-c2ccccc2)cc1)C(=O)O`, the Ki result in experiment [2] is given as “Not Active”. For the same compound, the IC50 in experiment [1] is over 50 µM.

With `CC(C)C[C@H](NC(=O)[C@@H](O)[C@H](N)C(c1ccccc1)c1ccccc1)C(=O)O`, the Ki result in experiment [2] is “Not Active”. The compound also had an IC50 in experiment [1] of over 50 µM.

As to `CC(C)C[C@H](NC(=O)[C@@H](O)[C@H](N)Cc1ccccc1)C(=O)O` [UBENIMEX], the IC50 in experiment [1] worked out at 3.2 µM.
